Experiment [1] deals with T1, Transient receptor potential cation channel subfamily V member 1 (Homo sapiens, UniProt Q8NER1). Put plainly: Antagonist activity at human TRPV1 expressed in tetracycline-stimulated HEK293 cells assessed as inhibition of capsaicin-induced intracellular calcium levels by fluorimetric assay. It counts as functional, cell-based. In general terms: Calcium assays in cells follow changes in intracellular calcium, usually with a dye or a luminescent sensor.

For experiment [2], the target named is T1, Transient receptor potential cation channel subfamily V member 1. The experiment is described as follows: Antagonist activity at human TRPV1 expressed in tetracycline-stimulated HEK293 cells assessed as inhibition of capsaicin-induced intracellular calcium levels by fluorimetric assay relative to control. Type of experiment: functional, cell-based.
For experiment [3] the target is unchanged. The experiment is described as follows: Agonist activity at human TRPV1 expressed in tetracycline-stimulated HEK293 cells assessed as increase in intracellular calcium levels by fluorimetric assay relative to control. It counts as functional, cell-based. The gist of the method:
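Tetracycline induction (0.1 µg/mL, 16–24 h) of HEK T-REx hTRPV1 cells, then Fluo-4/AM loading (1 µM, with probenecid 2 mM, 1 h, 37 °C) and a 30 min rest in HEPES buffer pH 7.4. Screening at 100 µM, then full concentration–response for compounds above 50%. Ex 488/em 520 nm, 22–24 °C, triplicate wells.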

Experiment [4] shares this target. The experiment is described as follows: Agonist activity at human TRPV1 expressed in tetracycline-stimulated HEK293 cells assessed as increase in intracellular calcium levels by fluorimetric assay. It counts as functional, cell-based.
The target is the same in experiment [5]. The experiment is described as follows: Agonist activity at human TRPV1 expressed in HEK293 cells assessed as increase in intracellular calcium levels by fluorimetric assay without tetracycline-stimulation. It counts as functional, cell-based. In a few lines: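 Non-induced HEK T-REx hTRPV1 cells (no tetracycline) loaded with Fluo-4/AM 1 µM plus probenecid 2 mM for 1 h at 37 °C, then equilibrated 30 min in HEPES buffer pH 7.4. Compounds at 100 µM (10 µM where solubility poor), DMSO ≤0.1%. Fluorescence read at 488/520 nm, 22–24 °C, triplicate wells. Response given as % of 1 µM ionomycin; n = 4–6.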

Experiment [6] has the same target. The experiment is described as follows: Displacement of [3H]resiniferatoxin from human TRPV1. Background: Loss of bound radioactivity is the signal in a displacement assay; it reports binding, not function.

Molecules are shown by their SMILES. pEC50: −log10 of the molar value. Active and inactive are the calls of the source. The rule behind the calls is not given here.

T1 sequence (Q8NER1 whole entry): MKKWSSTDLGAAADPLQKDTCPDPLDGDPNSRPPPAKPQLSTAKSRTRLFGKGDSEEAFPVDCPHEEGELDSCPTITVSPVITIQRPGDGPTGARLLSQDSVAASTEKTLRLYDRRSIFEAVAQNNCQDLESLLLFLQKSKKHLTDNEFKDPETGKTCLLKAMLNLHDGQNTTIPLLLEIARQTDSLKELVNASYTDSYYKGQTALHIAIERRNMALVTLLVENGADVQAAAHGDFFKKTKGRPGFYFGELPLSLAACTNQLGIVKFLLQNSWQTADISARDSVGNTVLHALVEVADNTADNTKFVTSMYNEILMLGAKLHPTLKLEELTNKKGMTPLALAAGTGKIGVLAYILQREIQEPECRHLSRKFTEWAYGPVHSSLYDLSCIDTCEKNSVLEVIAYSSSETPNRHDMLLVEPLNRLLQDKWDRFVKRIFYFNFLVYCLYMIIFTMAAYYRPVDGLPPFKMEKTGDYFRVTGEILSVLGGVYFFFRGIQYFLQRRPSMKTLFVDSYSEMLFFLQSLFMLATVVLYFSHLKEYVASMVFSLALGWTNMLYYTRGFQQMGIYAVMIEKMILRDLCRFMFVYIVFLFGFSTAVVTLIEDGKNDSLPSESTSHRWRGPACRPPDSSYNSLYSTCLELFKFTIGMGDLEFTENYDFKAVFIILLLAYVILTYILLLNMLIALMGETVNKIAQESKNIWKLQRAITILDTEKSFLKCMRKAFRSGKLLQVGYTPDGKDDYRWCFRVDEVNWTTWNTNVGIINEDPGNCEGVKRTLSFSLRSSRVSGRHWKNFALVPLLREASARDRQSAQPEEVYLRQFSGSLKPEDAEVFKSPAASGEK

One may read the pEC50 as the negative decadic logarithm of the EC50, by convention in mol/L. The Emax is the size of the effect at its maximum, as opposed to the concentration needed. Take `COc1cc(/C=C/C(=O)N2CCCCC2)ccc1O`: in experiment [1], the pEC50 was 8.70. For the same compound, in experiment [2], the maximal effect (Emax) was 93%.

As for `COc1cc(CNC(=O)CCCC/C=C/C(C)C)ccc1O`, the maximum response (Emax) in experiment [3] worked out at 97%.

In the case of `Oc1cc2c(cc1O)CN(C(=S)NCCc1ccc(Cl)cc1)CCC2` [CAPSAZEPINE], in experiment [1], the pEC50 is 5.60. For the same compound, in experiment [2], the Emax was 92%.

As to `O=C(/C=C/C=C/c1ccc2c(c1)OCO2)N1CCOCC1`, the maximal response (Emax) in experiment [3] came to 93%. For the same compound, in experiment [4], the pEC50 is 5.60. Besides, in experiment [5], the result was inactive.

For `O=C(/C=C/CCc1ccc2c(c1)OCO2)N1CCCCC1` [PIPERANINE], the maximal effect (Emax) in experiment [3] was found to be 88%. In addition, the pEC50 in experiment [4] was 5.40. Further, the outcome in experiment [5] was inactive.

With `O=C(/C=C/C=C/c1ccc2c(c1)OCO2)Nc1ccc(Cl)cc1`, the pEC50 in experiment [1] is 8.00. Further, in experiment [2], the Emax is 94%.

Turning to `O=C(/C=C/c1ccc2c(c1)OCO2)N1CCCCC1` [ILEPCIMIDE], the Emax in experiment [3] turned out to be 66%. In addition, the negative-log EC50 (pEC50) in experiment [4] was 4.70. Also, in experiment [5], the outcome was inactive.

As for `O=C(/C=C/C=C/c1ccc2c(c1)OCO2)N1CCCCC1` [PIPERINE], the outcome in experiment [6] and in experiment [5] was inactive. For the same compound, the Emax in experiment [3] turned out to be 91%. Further, the pEC50 in experiment [4] is 5.50.

Turning to `COc1cc(/C=C/C(=O)N2CCSCC2)ccc1O`, the pEC50 in experiment [1] is 8.60. The Emax in experiment [2] stood at 93%.

With `O=C(CCCCc1ccc2c(c1)OCO2)N1CCCCC1` [TETRAHYDROPIPERINE], in experiment [3], the Emax was 90%. Besides, the pEC50 in experiment [4] was 5.20. Also, in experiment [5], the result was inactive.

For the compound `COc1cc(/C=C/C(=O)N2CCOCC2)ccc1O`, the pEC50 in experiment [1] was 8.60. Further, the Emax in experiment [2] was 92%.

As to `COc1cc(/C=C/C(=O)NCC(C)C)ccc1O`, in experiment [1], the negative logarithm of the EC50 (pEC50) is 8.20. The Emax in experiment [2] is 94%.

In the case of `CC(C)CNC(=O)/C=C/C=C/c1ccc2c(c1)OCO2` [PIPERLONGUMININE], in experiment [1], the negative logarithm of the EC50 (pEC50) was 8.20. Besides, the Emax in experiment [2] was 94%.

The record behind these values is ChEMBL document CHEMBL1158557, “In vitro TRPV1 activity of piperine derived amides” (Bioorg Med Chem, 2010).
